CYP2C19 inh: blocks human cytochrome P450 2C19; P33261; CYP2C19 Supersomes, luciferin-H EGE luminescence, 30 min; inhibition, % at 5 µM; 96,000 tested, 21% active;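 active = CYP2C19 inhibition above a set limit at 5 µM in the primary screen, cut at about 50% in these data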;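 also: plate controls were negative control wells for no effect and 2.5 mM tranylcypromine positive control for full effect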
Target sequence (P33261 whole entry, looked up): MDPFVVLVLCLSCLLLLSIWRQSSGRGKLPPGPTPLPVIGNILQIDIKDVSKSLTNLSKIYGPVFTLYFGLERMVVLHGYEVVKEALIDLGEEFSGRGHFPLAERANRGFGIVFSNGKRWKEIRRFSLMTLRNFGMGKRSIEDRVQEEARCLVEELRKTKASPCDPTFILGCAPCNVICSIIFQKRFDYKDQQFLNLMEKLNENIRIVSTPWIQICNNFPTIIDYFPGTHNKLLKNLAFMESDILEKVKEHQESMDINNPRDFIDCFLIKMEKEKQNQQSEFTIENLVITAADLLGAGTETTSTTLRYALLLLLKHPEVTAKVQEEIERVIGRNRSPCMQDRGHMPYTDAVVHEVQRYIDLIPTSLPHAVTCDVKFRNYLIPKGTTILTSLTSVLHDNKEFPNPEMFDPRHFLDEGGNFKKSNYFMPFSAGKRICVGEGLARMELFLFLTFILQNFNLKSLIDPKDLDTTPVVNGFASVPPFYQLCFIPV
CYP2C9 activ: activators of human CYP2C9 | recombinant CYP2C9, luciferin-H conversion, luminescence; hits give high values; factor 1 = untreated enzyme, 0 = blocked | activation factor at 5 µM | 96,000 tested, 1.4% active | AID 1024;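 active = activation factor of 2 or more for CYP2C9 at a 5 µM dose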;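 also: 0 = sulfaphenazole-blocked wells and 1 = vehicle-only wells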
CYP2C9 inh: blocks human cytochrome P450 2C9; inhibition, % at 5 µM; AID 777; 96,000 tested, 20% active; CYP2C9 Supersomes, luciferin-H conversion, luminescence;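 active = blocking of liver enzyme CYP2C9 beyond about 50% at 5 µM, limit read from the data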
tolC growth inh: growth inhibitors of E. coli BW25113 tolC mutant; OD615; 65,000 tested, 2.2% active; growth inhibition, % at 10 µM (by protocol);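 active = growth inhibition at or above a cutoff equal to the mean over every tested compound plus 3 SD, cut at about 60% in these data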;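 also: growth measured after 20 h incubation at 37 °C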
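Test system: tolC-deleted E. coli BW25113; medium: LB with kanamycin 50 µg/mL; compound: single-point testing at 10 µM; incubation: 20 h compound exposure of bacteria at 37 °C; signal: OD at 615 nm; evaluation: growth inhibition in percent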
CYP2C19 activ: cytochrome P450 2C19 (human) activation. AID 1025. recombinant CYP2C19, luciferin-H EGE luminescence; hits give high values; 0 = fully inhibited enzyme, 1 = untreated enzyme. activation factor at 5 µM. P33261. 96,000 tested, under 10 active;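 active = activation factor of at least 2 at 5 µM in the primary screen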;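 also: 0 = wells with 2.5 mM tranylcypromine and 1 = vehicle-only wells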
E coli WT exp: blocks growth of wild type E. coli BW25113. AID 710. growth inhibition, % at 100 µM. OD600 absorbance. 98,000 tested, 0.15% active;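 active = growth inhibition above about 50% at one test dose, limit read from the data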;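 also: growth measured after 20 h incubation at 37 °C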
* hit, by the source's call; . = not tested or not shown. In the library only some 29% were active in any assay of this set; here they are far more common.

SMILES | CYP2C19 inh | CYP2C9 activ | CYP2C9 inh | tolC growth inh | CYP2C19 activ | E coli WT exp
O=C(C1CCCN(Cc2ccncc2)C1)N1CCc2ccccc2C1 (stereo not drawn) | 96* | 0.3 | 67* | -9 | 0 | 8
Cc1cc(C(=O)CSc2nnc(-c3ccccc3F)o2)c(C)n1Cc1cccs1 | 96* | 0.2 | 78* | 34 | 0 | -7
Cn1nc(-c2ccccc2F)c2cc(C(=O)N3CCN(C(=O)c4ccco4)CC3)sc21 | . | . | . | 19 | . | .
CCOCCCNC(=O)C(Cc1ccccc1)NC(=O)c1ccco1 (stereo not drawn) | 18 | 0.8 | 20 | -18 | 0.8 | -5
COc1cccc(CN(C)C(=O)c2ccc3nccnc3c2)c1 | 78* | 0.9 | 12 | . | 0.2 | -2
Cc1ccc(C)n1-n1cnc2sc(-c3ccccc3)cc2c1=O | 26 | 0.5 | 46 | 88* | 0.7 | -15
O=C1c2ccccc2C(Nc2cccnc2)N1Cc1ccc2c(c1)OCO2 (stereo not drawn) | 57* | 0.7 | 29 | 3 | 0.4 | 5
COCc1c(C(=O)OCC(=O)N2c3ccccc3NC(=O)C2(C)C)oc2ccccc12 | 12 | 0.7 | 31 | -20 | 0.9 | 7
COc1cc(S(=O)(=O)N2CCCC3(CCCCC3)C2)ccc1-n1cnnn1 | 39 | 1 | -4 | 0 | 0.6 | -10
CCn1c(=O)cc(OCC(=O)Nc2cc(C)ccn2)c2ccccc21 | . | . | . | 13 | . | -9
CCN(CC)C(=O)C(C)OC(=O)c1ccc(O)cc1 (stereo not drawn) | -2 | 1 | 2 | 0 | 1 | 1
N#C/C(=C/N1CCOCC1)c1ccccc1 | 53* | 0.8 | 19 | -14 | 0.5 | 7
COc1ccc(OC)c(C2C(C#N)=C(N)Oc3c2c(C)nn3-c2ccc(C)cc2)c1 (stereo not drawn) | 13 | 0.5 | 48 | -2 | 0.9 | -7
CCOC(=O)Cn1nnnc1CN(Cc1ccccc1)Cc1cc2cc(CC)ccc2[nH]c1=O | 48 | 0.4 | 62* | 26 | 0.5 | -13
Cc1cc(C)c(C#N)c(SCCS(=O)(=O)Cc2ccccc2)n1 | 8 | 1.8 | -76 | -4 | 0.9 | -7
CC(C)(C)C(=O)Nc1nnc(CSCc2ccccc2F)s1 | 59* | 0.4 | 56* | . | 0.4 | 4
CC(=O)NS(=O)(=O)c1ccc(N)cc1 | . | . | . | -4 | . | .
O=c1c2ccccc2oc2nc3ccn(Cc4ccncc4)c(=O)c3cc12 | 41 | 0.4 | 59* | . | 0.6 | 2
c1ccc(-c2ccc(-c3nc(-c4cccnc4)no3)cc2)cc1 | 14 | 0.9 | 6 | -2 | 0.9 | -9
CCCNS(=O)(=O)c1ccc(OC)c(Cl)c1Cl | 53* | 0.9 | 10 | . | 0.5 | 0
Cc1cccc(C)c1NC(=O)CSc1nnc(CCCCCNC(=O)OC(C)(C)C)o1 | 50* | 0.3 | 73* | 8 | 0.5 | -4
Cc1ccc(S(=O)(=O)N2C(=O)CCC2C(=O)Nc2ccc3c(c2)OCCO3)cc1 (stereo not drawn) | -2 | 1 | -4 | -42 | 1 | -2
CCCCn1c(C(C)NC(=O)COC)nc2ccccc21 (stereo not drawn) | . | . | . | 16 | . | -3
Cc1ccc2[nH]c3c(=O)n(Cc4ccncc4)cnc3c2c1 | 50 | 0.4 | 63* | . | 0.5 | -3
O=C(COc1ccc(F)cc1Br)N1CCc2ccccc21 | 20 | 1 | -2 | -11 | 0.8 | 1
N#Cc1ccccc1NC(=O)COC(=O)CSc1nc2ccccc2o1 | 13 | 0.7 | 28 | -20 | 0.9 | -9
Cc1nc2sc(C(c3ccccc3)N3CCN(CCO)CC3)c(O)n2n1 (stereo not drawn) | . | . | . | -16 | . | .
Cc1[nH]nc(-c2ccc(O)c(C)c2O)c1-c1cnn(-c2ccccc2)c1 | 99* | 0 | 99* | 55 | 0 | 4
Cc1ccc(C(=O)Nc2ccccc2C(=O)N2CC3(C)CC2CC(C)(C)C3)cc1 (stereo not drawn) | 11 | 0.8 | 24 | . | 0.9 | -8
